Tests used:
Format in all cases: functional
[1] = Antiinflammatory activity assessed as inhibition of heat-induced albumin denaturation at 0.5 uM after 20 mins by spectrophotometric method relative to control
Procedure, shortened: (§1)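 Bovine albumin fraction as a 1% aqueous solution, with test agent at 0.5−10 μM, adjusted to pH 6.3 with 1 N HCl. Incubated 20 min at 37 °C, then heated 20 min at 51 °C. After cooling, turbidity read at 660 nm. % inhibition = [(A0 − A1)/A0] × 100 versus control absorbance. Diclofenac sodium as reference.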

[2] = Antiinflammatory activity assessed as inhibition of heat-induced albumin denaturation at 1 uM after 20 mins by spectrophotometric method relative to control; procedure, shortened: as §1
[3] = Antiinflammatory activity assessed as inhibition of heat-induced albumin denaturation at 5 uM after 20 mins by spectrophotometric method relative to control; procedure, shortened: as §1
[4] = Antiinflammatory activity assessed as inhibition of heat-induced albumin denaturation at 10 uM after 20 mins by spectrophotometric method relative to control; procedure, shortened: as §1
[5] = Antiinflammatory activity assessed as inhibition of heat-induced albumin denaturation after 20 mins by spectrophotometric method; procedure, shortened: as §1
Rattus norvegicus [6] = experiment: Antiinflammatory activity in Wistar rat assessed as inhibition of carrageenan-induced paw edema at 10 mg/kg, po preincubated for 1 hr followed by carrageenan challenge measured at 1 hr by plethysmometer relative to control
Procedure, shortened: (§2)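 Adult male albino Wistar animals, 25−30 g, in groups of five, 25 ± 2 °C, 12 h light/dark. Oral dosing, with PBS vehicle for controls. One hour later, 0.1 mL of 1% carrageenan was injected subplantar into the left hind paw. Paw volume was read by plethysmometer at 1, 2, 3 and 4 h relative to pre-injection. % inhibition = [(D0 − Dt)/D0] × 100 versus control group mean at each time. Mean ± SD, n = 5, Student's test.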

Rattus norvegicus [7] = experiment: Antiinflammatory activity in Wistar rat assessed as inhibition of carrageenan-induced paw edema at 10 mg/kg, po preincubated for 1 hr followed by carrageenan challenge measured at 2 hrs by plethysmometer relative to control; procedure, shortened: as §2
Rattus norvegicus [8] = experiment: Antiinflammatory activity in Wistar rat assessed as inhibition of carrageenan-induced paw edema at 10 mg/kg, po preincubated for 1 hr followed by carrageenan challenge measured at 3 hrs by plethysmometer relative to control; procedure, shortened: as §2
Rattus norvegicus [9] = experiment: Antiinflammatory activity in Wistar rat assessed as inhibition of carrageenan-induced paw edema at 10 mg/kg, po preincubated for 1 hr followed by carrageenan challenge measured at 4 hrs by plethysmometer relative to control; procedure, shortened: as §2

IC50 [5] [µM]	Compound	inhibition [1] [%]	inhibition [2] [%]	inhibition [3] [%]	inhibition [4] [%]	inhibition in vivo at 10 mg/kg (Rattus norvegicus [6]) [%]	inhibition in vivo at 10 mg/kg (Rattus norvegicus [7]) [%]	inhibition in vivo at 10 mg/kg (Rattus norvegicus [8]) [%]	inhibition in vivo at 10 mg/kg (Rattus norvegicus [9]) [%]
23.8	C/C1=C/CCC2=C[C@@H](OC2=O)C(C)(C)/C=C\C1=O	15.5	22.6	32.9	44.4				
220	COC(=O)/C1=C\CC(C)(C)/C=C/C(=O)C(C)CCC1 (single isomer, unassigned; (-))	8.73	16.7	24.6					
4.14	O=C(O)Cc1ccccc1Nc1c(Cl)cccc1Cl [DICLOFENAC SODIUM]	22.6	31.8	41.7	70.2	64.9	71.5	73.7	78.6

Source: ChEMBL document CHEMBL4004796, “Exploring the Bioactive Terpenoid Content of an Algerian Plant of the Genus Pulicaria: The ent-Series of Asteriscunolides” (J Nat Prod, 2017)
